Source: ChEMBL document CHEMBL1641466, “Structure based evolution of a novel series of positive modulators of the AMPA receptor” (Bioorg Med Chem Lett, 2011)
pEC50: −log10 of the molar value. ≈ marks a conversion by molar mass, not a printed value.

Legend:
Glutamate receptor 2 = Glutamate receptor 2 (Homo sapiens, UniProt P42262); assay: Modulatory activity at GluA2 receptor LBD
[1] = Permeability from basolateral to apical side of human Caco2 cells; format: ADME, cell-based; conditions: Caco-2, read-out: permeability
[2] = Permeability from apical to basolateral side of human Caco2 cells; format: ADME, cell-based; conditions: Caco-2, read-out: permeability
[3] = Intrinsic clearance in human microsomes assessed per mg of protein; format: ADME, Microsome
[4] = Intrinsic clearance in rat microsomes assessed per mg of protein; format: ADME, Microsome
[5] = Solubility of the compound; format: physicochemical
[6] = Plasma concentration in Wistar rat at 1 mg/kg, iv and 5 mg/kg, po; format: ADME, organism-based
[7] = Bioavailability in Wistar rat at 1 mg/kg, iv and 5 mg/kg, po; format: ADME, organism-based; conditions: in vivo
Procedure, shortened: (§1)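 Wistar BRL rats; pharmacokinetics from 1 mg/kg i.v. and 5 mg/kg p.o. dosing; plasma clearance, half-life and oral bioavailability (F%) derived.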

[8] = Half life in Wistar rat at 1 mg/kg, iv and 5 mg/kg, po; format: ADME, organism-based; conditions: in vivo; procedure, shortened: as §1
[9] = Half life in Wistar rat at 2 mg/kg, iv and 10 mg/kg, po; format: ADME, organism-based; conditions: in vivo
[10] = Bioavailability in Wistar rat at 2 mg/kg, iv and 10 mg/kg, po; format: ADME, organism-based; conditions: in vivo
[11] = Volume of distribution at steady state in Wistar rat at 2 mg/kg, iv and 10 mg/kg, po; format: ADME, organism-based; conditions: in vivo, read-out: Vdss
[12] = Cmax in Wistar rat cerebrospinal fluid at 2 mg/kg, ip; format: ADME, organism-based; parameters: dose 2 mg/kg, route intraperitoneal
Procedure, shortened: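 Wistar BRL rats dosed 2 mg/kg i.p.; drug concentration measured in CSF to gauge CNS exposure, Cmax reported.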

[13] = Clearance in Wistar rat at 2 mg/kg, iv and 10 mg/kg, po; format: ADME, organism-based; conditions: in vivo
Hepatocyte = assay: Metabolic stability in rat hepatocytes assessed per cells; format: ADME, cell-based

Chain of Glutamate receptor 2 (P42262 whole entry, the tested form may be a part): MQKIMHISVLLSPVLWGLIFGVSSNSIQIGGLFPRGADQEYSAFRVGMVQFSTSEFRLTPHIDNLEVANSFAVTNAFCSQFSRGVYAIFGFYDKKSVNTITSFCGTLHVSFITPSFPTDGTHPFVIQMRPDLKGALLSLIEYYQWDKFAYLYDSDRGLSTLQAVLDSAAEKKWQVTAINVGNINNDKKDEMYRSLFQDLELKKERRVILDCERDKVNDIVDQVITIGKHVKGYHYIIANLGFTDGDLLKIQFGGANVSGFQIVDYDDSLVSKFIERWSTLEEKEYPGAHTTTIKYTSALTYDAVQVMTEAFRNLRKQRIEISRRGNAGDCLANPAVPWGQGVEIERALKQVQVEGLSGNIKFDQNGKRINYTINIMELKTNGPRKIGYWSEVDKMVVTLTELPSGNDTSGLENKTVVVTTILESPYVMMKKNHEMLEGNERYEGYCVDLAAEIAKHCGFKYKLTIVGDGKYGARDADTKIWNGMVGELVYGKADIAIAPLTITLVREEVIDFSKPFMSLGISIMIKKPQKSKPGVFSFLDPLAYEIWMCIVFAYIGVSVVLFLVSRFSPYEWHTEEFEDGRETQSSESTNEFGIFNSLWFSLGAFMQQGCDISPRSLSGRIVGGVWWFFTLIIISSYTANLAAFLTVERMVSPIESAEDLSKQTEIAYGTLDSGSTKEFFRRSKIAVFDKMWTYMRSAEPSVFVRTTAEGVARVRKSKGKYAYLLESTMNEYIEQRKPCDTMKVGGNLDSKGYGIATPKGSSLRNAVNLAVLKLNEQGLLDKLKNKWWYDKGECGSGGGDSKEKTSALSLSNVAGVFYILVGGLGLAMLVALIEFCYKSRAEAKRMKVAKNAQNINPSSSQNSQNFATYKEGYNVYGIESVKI

pEC50 (Glutamate receptor 2)	SMILES	other results
5.80	CC(C)S(=O)(=O)N[C@H]1Cc2ccc(Cn3nc(C(F)(F)F)c4c3CCNC4)cc2C1	
6.30	CC(C)S(=O)(=O)N[C@H]1Cc2ccc(Cn3cc(CO)c(C(F)(F)F)n3)cc2C1	Papp B→A [1]: 29 ×10⁻⁶ cm/s; Papp A→B [2]: 12.8 ×10⁻⁶ cm/s; microsomal CLint [3]: 23 µL/min/mg; microsomal CLint [4]: 31 µL/min/mg
6.10	CC(C)S(=O)(=O)N[C@H]1Cc2ccc(Cn3cc(CO)c(C(F)(F)F)c3)cc2C1	
7.00	CC(C)S(=O)(=O)N[C@H]1Cc2ccc(Cn3nc(C(F)(F)F)cc3C(F)(F)F)cc2C1	solubility [5]: < 1 µg/mL
5.90	CC(C)S(=O)(=O)N[C@H]1Cc2ccc(Cn3cc(CCO)c(C(F)(F)F)n3)cc2C1	
5.90	CCn1nc(C(F)(F)F)cc1Cc1ccc2c(c1)C[C@@H](NS(=O)(=O)C(C)C)C2	
6.40	CC(C)S(=O)(=O)N[C@@H]1Cc2ccc(Cn3cc(CO)c(C(F)(F)F)n3)cc2C1	
5.40	CC(C)S(=O)(=O)N[C@H]1Cc2ccc(Cn3ncc(CO)c3C(F)(F)F)cc2C1	
5.90	CC(C)S(=O)(=O)N[C@H]1Cc2ccc(Cn3cc(CF)c(C(F)(F)F)n3)cc2C1	
6.00	CC(C)S(=O)(=O)N[C@H]1Cc2ccc(Cc3ccc(C(F)(F)F)o3)cc2C1	
5.90	CC(C)S(=O)(=O)N[C@H]1Cc2ccc(Cn3nc(C(F)(F)F)c4c3CCCC4)cc2C1	

The remaining lines, values behind:

SMILES	pEC50 (Glutamate receptor 2)	other results
CS(=O)(=O)N[C@H]1Cc2ccc(Cn3cc(CO)c(C(F)(F)F)n3)cc2C1	5.10	
CCS(=O)(=O)N[C@H]1Cc2ccc(Cn3cc(CO)c(C(F)(F)F)n3)cc2C1	6.40	
COc1ccccc1S(=O)(=O)NC1CCc2cc(Cn3cc(CO)c(C(F)(F)F)n3)ccc21 (stereo not given)	5.70	
CN(C)S(=O)(=O)N[C@@H]1Cc2ccc(Cn3cc(CO)c(C(F)(F)F)n3)cc2C1	6.00	
CC(C)S(=O)(=O)NC1CCc2cc(Cn3cc(CO)c(C(F)(F)F)n3)ccc21 (stereo not given)	7.00	
O=S(=O)(N[C@H]1Cc2ccc(Cn3cc(CO)c(C(F)(F)F)n3)cc2C1)C(F)(F)F	5.30	
NC(=O)c1c(NC(=O)Cn2cc(CO)c(C(F)(F)F)n2)sc2c1CCCC2	6.40	solubility [5]: 20 µg/mL (≈ 49.7 µM)
CC(C)S(=O)(=O)NC[C@H](C)c1ccc(-n2cc(CO)c(C(F)(F)F)n2)cc1		Papp B→A [1]: 28.7 ×10⁻⁶ cm/s; clearance [6]: 49.7 mL/min/kg; bioavailability [7]: 3.2%; Papp A→B [2]: 20.6 ×10⁻⁶ cm/s; half-life [8]: 1 h; microsomal CLint [3]: < 12 µL/min/mg; microsomal CLint [4]: < 12 µL/min/mg
O=S(=O)(N[C@@H]1Cc2ccc(Cn3cc(CO)c(C(F)(F)F)n3)cc2C1)C(F)(F)F	5.60	Papp B→A [1]: 26.4 ×10⁻⁶ cm/s; half-life [9]: 7.4 h; bioavailability [10]: 100%; Vd [11]: 1 L/kg; Papp A→B [2]: 16.9 ×10⁻⁶ cm/s; solubility [5]: 84 µg/mL (≈ 189 µM); clearance [3]: < 12 µL/min/mg; Cmax [12]: 120 nM; clearance [13]: 1.9 mL/min/kg; Stability (Hepatocyte): < 6 µL/min; clearance [4]: < 12 µL/min/mg
O=S(=O)(N[C@@H]1Cc2ccc(Cn3cc(CO)c(C(F)(F)F)n3)cc2C1)C1CC1	5.60	
CCNCc1cn(CC(=O)Nc2sc3c(c2C(N)=O)CCCC3)nc1C(F)(F)F	6.10	half-life [9]: 1.1 h
CC(C)S(=O)(=O)NC1Cc2ccc(-n3cc(CO)c(C(F)(F)F)n3)cc2C1 (racemic)	< 4.50	
Cn1cc(S(=O)(=O)NC2CCc3cc(Cn4cc(CO)c(C(F)(F)F)n4)ccc32)c(C(F)(F)F)n1 (stereo not given)	5.90	
O=S(=O)(NC1CCc2cc(Cn3cc(CO)c(C(F)(F)F)n3)ccc21)C1CC1 (stereo not given)	6.80	
CS(=O)(=O)NC1CCc2cc(Cn3cc(CO)c(C(F)(F)F)n3)ccc21 (stereo not given)	6.30	
